For twelve compounds, MIC, Activity and IC50 results are on record in ChEMBL document CHEMBL4190288, “Bioactive Azaphilone Derivatives from the Fungus Talaromyces aculeatus” (J Nat Prod, 2017).

The test system of one experiment is Vibrio anguillarum. Description: Antibacterial activity against Vibrio anguillarum after 18 hrs by broth dilution method. It is filed as functional. The method, boiled down:
(§1)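 Conventional broth dilution MIC assay run on a panel of Gram-positive strains (Micrococcus lysodeikticus, Bacillus cereus, Bacillus megaterium) and Gram-negative strains (Proteus vulgaris, Vibrio anguillarum, Vibrio parahaemolyticus). Ciprofloxacin served as the positive control.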
On the technique in general: In broth dilution the organism is exposed to a series of concentrations in liquid medium.

A further experiment has as its system Proteus vulgaris. Nature of the experiment: Antibacterial activity against Proteus vulgaris after 18 hrs by broth dilution method.
The next experiment deals with Micrococcus luteus. Description: Antibacterial activity against Micrococcus lysodeikticus after 18 hrs by broth dilution method.
For another experiment, the system named is Bacillus cereus. Description: Antibacterial activity against Bacillus cereus after 18 hrs by broth dilution method.
Another experiment has as its system Vibrio parahaemolyticus. Description: Antibacterial activity against Vibrio parahaemolyticus after 18 hrs by broth dilution method. It is filed as functional. An outline of the steps:
as §1

A further experiment relates to Priestia megaterium. Description: Antibacterial activity against Bacillus megaterium after 18 hrs by broth dilution method.
Another experiment has as its system HL-60. Nature of the experiment: Cytotoxicity against human HL60 cells by MTT assay. It is filed as functional, cell-based. The method, boiled down:
(§2)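 Cytotoxicity tested on human HL-60, HeLa, A549 and K562 cell lines by a previously referenced method. Adriamycin was the positive control.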

Another experiment has as its system HeLa. Description: Cytotoxicity against human HeLa cells by SRB assay. Format: functional, cell-based. An outline of the steps:
as §2
In general terms: Sulforhodamine B stains cellular protein and so reports cell mass.

Another experiment has as its system K562. Nature of the experiment: Cytotoxicity against human K562 cells by MTT assay. Format: functional, cell-based. An outline of the steps:
as §2

The subject of another experiment is A549. Nature of the experiment: Cytotoxicity against human A549 cells by SRB assay. It is filed as functional, cell-based. An outline of the steps:
as §2

In the next experiment the target is Alpha glucosidase (Homo sapiens, UniProt O43451+P10253+P14410+Q2M2H8). Description: Inhibition of alpha-glucosidase (unknown origin) using p-nitrophenyl glycoside as substrate treated 20 mins post substrate addition measured for 1 min by spectrophotometric analysis. It is filed as protein assay. The method, boiled down:
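In vitro α-glucosidase inhibition measured by a previously referenced procedure.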

The structures appear in SMILES notation. Values after ≈ are worked out from the molar mass of the structure shown. Active and inactive are the calls of the source. No cut-off for these calls is given here.

The term MIC denotes the least concentration at which growth counts as inhibited. Higher therefore signals weaker potency. What is called IC50 is the point on the concentration scale where inhibition reaches its midpoint.

Take `O=C(O)c1cn(C2CC2)c2cc(N3CCNCC3)c(F)cc2c1=O` [CIPROFLOXACIN]: the MIC against Vibrio anguillarum was 0.199 to 0.52 µg/mL (≈ 0.601 to 1.57 µM); in the experiment with Proteus vulgaris, 0.199 µg/mL (≈ 0.601 µM); against Micrococcus luteus, 0.099 µg/mL (≈ 0.299 µM); with Bacillus cereus, 0.43 µg/mL (≈ 1.3 µM); in the experiment on Vibrio parahaemolyticus, 0.43 µg/mL (≈ 1.3 µM); in the experiment with Priestia megaterium, 1.66 µg/mL (≈ 4.99 µM).
Take `Cc1cc(O)cc(O)c1C(=O)O[C@H]1[C@@H]2COC(/C=C/C(=O)O)=CC2=CC(=O)[C@@]1(C)O`: the result with HL-60, in the experiment with HeLa, in the experiment with K562 and in the experiment on A549 was inactive. In the experiment with Vibrio anguillarum, this compound yielded a minimum inhibitory concentration (MIC) greater than 8.28 µg/mL. Further, the half-maximal inhibitory concentration (IC50) at Alpha glucosidase was greater than 200 µM.
With `Cc1cc(O)cc(O)c1C(=O)O[C@]1(C)C(=O)C=C2C=C(/C=C/CO)OC=C2C1=O`, the result in the experiment on HL-60, in the experiment on HeLa, with K562 and in the experiment with A549 was inactive. The compound also displayed an IC50 on Alpha glucosidase greater than 200 µM.
On to `Cc1cc(O)cc(O)c1C(=O)O[C@H]1[C@@H]2COC(/C=C/C=O)=CC2=CC(=O)[C@@]1(C)O`, for which the outcome in the experiment with HL-60, in the experiment on HeLa, with K562 and in the experiment with A549 was inactive. The same compound yielded an MIC against Vibrio anguillarum of 0.26 µg/mL (≈ 0.649 µM). The IC50 on Alpha glucosidase came to 22.9 µM.
For `COC(=O)CCC1=CC2=CC(=O)[C@@](C)(O)[C@@H](OC(=O)c3c(C)cc(O)cc3O)[C@@H]2CO1`, the result in the experiment on HL-60, with HeLa, in the experiment with K562 and in the experiment on A549 was inactive. The same compound registered a minimum inhibitory concentration (MIC) with Vibrio anguillarum greater than 8.28 µg/mL. Further, the IC50 on Alpha glucosidase was greater than 200 µM.
Regarding `C/C=C/C1=CC2=CC(=O)[C@@](C)(O)[C@@H](OC(=O)c3c(C)cc(O)cc3O)[C@@H]2CO1`, the outcome in the experiment on HL-60, in the experiment with HeLa, with K562 and in the experiment with A549 was inactive. In addition, the minimal inhibitory concentration (MIC) with Vibrio anguillarum is greater than 8.28 µg/mL. Besides, the IC50 at Alpha glucosidase is greater than 200 µM.
`C/C=C/C1=CC2=CC(=O)[C@@](C)(OC(=O)c3c(C)cc(O)cc3O)C(=O)C2=CO1`: the outcome in the experiment with HL-60, in the experiment on HeLa, with K562 and in the experiment on A549 was inactive. In addition, in the experiment with Vibrio anguillarum, the minimum inhibitory concentration (MIC) was 0.26 µg/mL (≈ 0.68 µM). This compound registered an IC50 at Alpha glucosidase greater than 200 µM.
For `Cc1cc(O)cc(O)c1C(=O)O[C@H]1[C@@H]2COC(/C=C/CO)=CC2=CC(=O)[C@@]1(C)O` [PINOPHILIN B], the outcome in the experiment on HL-60, in the experiment with HeLa, in the experiment on K562 and with A549 was inactive. This compound showed a minimal inhibitory concentration (MIC) against Vibrio anguillarum greater than 8.28 µg/mL. The same compound returned an IC50 against Alpha glucosidase greater than 200 µM.
Take `COC(=O)C1=CC2=CC(=O)[C@@](C)(O)[C@@H](OC(=O)c3c(C)cc(O)cc3O)[C@@H]2CO1`: the result with HL-60, in the experiment on HeLa, in the experiment on K562 and with A549 was inactive. The minimum inhibitory concentration (MIC) in the experiment on Vibrio anguillarum was greater than 8.28 µg/mL. Moreover, at Alpha glucosidase, the IC50 is greater than 200 µM.
With `Cc1cc(O)cc(O)c1C(=O)O[C@H]1[C@@H]2COC(/C=C/[C@H](C)O)=CC2=CC(=O)[C@@]1(C)O`, the result with HL-60, with HeLa, in the experiment on K562 and in the experiment on A549 was inactive. The compound also yielded an MIC against Vibrio anguillarum greater than 8.28 µg/mL. For the same compound, at Alpha glucosidase, the IC50 was determined as 78.6 µM.
In the case of `COC(OC)C1=CC2=CC(=O)[C@@](C)(O)[C@@H](OC(=O)c3c(C)cc(O)cc3O)[C@@H]2CO1`, the outcome with HL-60, in the experiment with HeLa, with K562 and in the experiment with A549 was inactive. The MIC against Vibrio anguillarum was greater than 8.28 µg/mL. At Alpha glucosidase, this compound returned an IC50 greater than 200 µM.
Regarding `Cc1cc(O)cc(O)c1C(=O)O[C@H]1C2=COC(/C=C/CO)=CC2=CC(=O)[C@@]1(C)O`, the outcome with HL-60, in the experiment on HeLa, in the experiment on K562 and with A549 was inactive. In addition, the minimal inhibitory concentration (MIC) against Vibrio anguillarum is greater than 8.28 µg/mL. In addition, on Alpha glucosidase, the half-maximal inhibitory concentration (IC50) is greater than 200 µM.
